Source: PubChem BioAssay
Hits are enriched below; roughly 4.8% of the tested compounds scored in any of these assays.
CSC inhib: cancer stem cell viability inhibitors, primary screen, luminescence; inhibition, % at 7.5 µM; cancer stem cell-like cells viability; 1.1% of 300,000 active; AID 2717, 2010; in the data active = inhibition above about 75%; inconclusive = no clear call, values can overlap the other calls; tested in HMLE shEcad cells
SKKanGAS inh: S. pyogenes SKKanGAS growth inhibitors in kanamycin, primary screen, streptokinase expression inhibitor project, SKKanGAS strain, BacTiter-Glo luminescence; 6 h; 1.3% of 300,000 active; inhibition, % at 7.5 µM; AID 1662, 2009;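 active = mean replicate score, as percent of positive control median, at least 50; inconclusive = mean below 50 but one replicate at or above 50; inactive = mean and every replicate below 50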;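 note: strain carries kanamycin resistance gene driven by streptokinase promoter and grows in 40 µg/ml kanamycin; loss of luminescence reflects streptokinase promoter inhibition or plain growth inhibition; 0% = median of DMSO wells and 100% = positive control at its reference dose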
Beta cell apopt: inhibitors of cytokine-induced beta cell apoptosis, primary screen, luminescence; 0.8% of 300,000 active; AID 435005, 2010; INS-1E cytokine-induced death, ATP luminescence, 48 h; percent of positive-control rescue, neutral wells zero; protection from apoptosis, % (test concentration not listed);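 active = Every replicate reaches about 75%, or at least half do and their mean reaches it too, limit read from the data; inconclusive = At least half of replicates reach the limit but their mean does not; inactive = Under half of replicates reach the limit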;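 note: 0% = cytokine-treated negative control wells and 100% = positive control rescue; higher means more ATP so stronger rescue from cytokine killing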
UPR CHOP act: activators of apoptotic CHOP UPR arm, primary screen, cell-based, CHO-CHOP luciferase reporter, luminescence, uHTS. UPR activation; percent of tunicamycin response over DMSO baseline. activation, % at 10 µM. 0.34% of 330,000 active;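 active = at 10 µM dose, activation of 40% or more, normalized to positive control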;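 note: 100% = tunicamycin at 10 µg/mL and 0% = DMSO alone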
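Test system: CHO CHOP reporter cells. Input: 500 CHO-CHOP cells per well. Medium: F12 with 10% FBS. Technique: luciferase luminescence. Measure: percent activation relative to tunicamycin control. Dosing: 10 µM compound, 0.5% DMSO. Timing: 16-18 h cell attachment, then 6 h compound exposure, 37 °C.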
Mdm2-MdmX inh: inhibitors of human Mdm2-MdmX association, primary screen, cell-based, luminescence, split luciferase, SaOS-2, uHTS; Protein Mdm4 (Homo sapiens) + E3 ubiquitin-protein ligase Mdm2 (Homo sapiens), …; AID 485346, 2010; SaOS-2 split-luciferase Mdm2/MdmX complementation; inhibition, % at 8 µM; 3% of 330,000 active;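 active = inhibition of at least 50% at 8 µM in the primary screen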
Target sequence (O15151 whole entry, looked up): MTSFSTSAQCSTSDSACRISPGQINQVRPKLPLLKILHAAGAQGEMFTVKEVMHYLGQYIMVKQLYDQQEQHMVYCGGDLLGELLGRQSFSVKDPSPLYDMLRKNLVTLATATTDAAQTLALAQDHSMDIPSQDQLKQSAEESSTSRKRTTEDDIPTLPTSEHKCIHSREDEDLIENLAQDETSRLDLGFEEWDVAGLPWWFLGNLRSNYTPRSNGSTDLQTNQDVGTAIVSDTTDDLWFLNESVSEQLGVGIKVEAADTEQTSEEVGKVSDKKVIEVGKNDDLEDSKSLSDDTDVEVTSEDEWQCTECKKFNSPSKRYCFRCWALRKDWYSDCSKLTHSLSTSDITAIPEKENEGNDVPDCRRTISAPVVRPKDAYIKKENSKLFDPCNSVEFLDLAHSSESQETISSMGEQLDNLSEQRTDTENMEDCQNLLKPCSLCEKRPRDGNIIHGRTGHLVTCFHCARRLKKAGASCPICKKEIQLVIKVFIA
Target sequence (Q00987 whole entry, looked up): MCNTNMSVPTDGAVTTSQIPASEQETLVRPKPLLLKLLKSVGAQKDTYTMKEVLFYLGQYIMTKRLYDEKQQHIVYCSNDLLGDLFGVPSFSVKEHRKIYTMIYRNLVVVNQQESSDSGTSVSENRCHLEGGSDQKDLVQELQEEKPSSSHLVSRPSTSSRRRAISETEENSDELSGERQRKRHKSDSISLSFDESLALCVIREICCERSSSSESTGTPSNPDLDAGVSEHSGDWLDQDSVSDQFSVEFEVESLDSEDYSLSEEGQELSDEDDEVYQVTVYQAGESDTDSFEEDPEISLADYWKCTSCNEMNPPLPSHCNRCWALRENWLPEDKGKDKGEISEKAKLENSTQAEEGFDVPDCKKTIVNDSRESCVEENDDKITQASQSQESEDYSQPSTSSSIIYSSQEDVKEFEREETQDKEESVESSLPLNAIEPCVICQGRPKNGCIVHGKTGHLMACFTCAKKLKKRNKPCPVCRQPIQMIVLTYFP
UPR XBP1 act: activators of adaptive XBP1 UPR arm, primary screen, cell-based, CHO-XBP1 luciferase reporter, luminescence, uHTS | AID 463104, 2010 | activation, % at 20 µM | IRE1-XBP1 UPR activation; percent of tunicamycin response, DMSO as zero | 0.33% of 330,000 active;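 active = versus positive control, 20 µM dose yields 30% or more activation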;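 note: 100% = tunicamycin at 10 µg/mL and 0% = DMSO only wells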
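incubation = overnight seeding at 37 °C, 6 h compound treatment at 37 °C | assay system = CHO-XBP1 cells stably carrying IRE1-XBP1-driven luciferase reporter | input = 1000 cells per well | detection = luciferase luminescence | dosing = single point, 20 µM final compound, 1% DMSO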
The depositor's hits bear a star; ? = inconclusive; . = no result given.

SMILES	CSC inhib	SKKanGAS inh	Beta cell apopt	UPR CHOP act	Mdm2-MdmX inh	UPR XBP1 act
CSCCC(NC(=O)COc1ccccc1)C(=O)NC1CCC(C)CC1 (stereo not given)	.	33	-2	1	39	3
O=[N+]([O-])c1ccc(/C=N/n2c(CO)nc3ccccc32)s1	0	12	81*	2	34	-3
O=C(NCc1ccccn1)C(=O)Nc1nc(C23CC4CC(CC(C4)C2)C3)cs1	25	75*	39	1	31	8
CC1(C)N=C(N)N=C(N)N1c1ccc(OCCCOc2ccccc2)c(Cl)c1	85*	111*	103*	.	.	.
CCC(C(=O)NCCN1CCOCC1)n1c2ccccc2c2nc(=O)cc(C)n21 (stereo not given)	-18	0	2	-3	4	-2
NC(=NCCc1c[nH]c2ccccc12)NC(=O)c1ccc(Cl)cc1	43	-2	-7	5	9	0
CC1(C)COCN1S(=O)(=O)c1ccc(C(=O)Nc2nnc(-c3ccc(Cl)s3)o2)cc1	44	101*	.	5	15	5
COc1ccc(C(=O)NC2CCCc3c2cnn3-c2cc(F)cc(F)c2)c(OC)n1 (stereo not given)	1	7	-2	4	20	1
Cc1ccccc1OCC(=O)Nc1ccccc1N1CCC(C)CC1	-14	82*	.	3	14	-1
CCOc1ccc(CN(C)C(=O)CCc2ccc(S(=O)(=O)N3CCCCCC3)cc2)cc1	.	.	.	0	9	-5
Cc1ccc(NC(=O)CN2C(=O)S/C(=C/c3ccc(-c4cc(C(=O)O)ccc4C)o3)C2=O)cc1C	.	85*	6	0	5	1
CCCCN(CC(=O)NC1CCCC1)C(=O)C(=O)Nc1ccc2c(c1)OCCO2	0	3	-3	0	-27	-6
CN(C)C(CNC(=O)c1cc2ccccc2o1)c1ccco1 (stereo not given)	-31	.	1	0	3	1
CCOc1ccc(NS(=O)(=O)c2cc(C(=O)N3CCCC3)ccc2Cl)cc1	-3	-6	2	1	-1	-2
CCCCCCSc1ccc(-c2nc3ccccn3c2NCCCC)cc1	86*	51*	10	11	-19	1
CC(C)n1nnc(-c2ccc(OCc3ccccc3F)cc2)n1	11	11	3	4	-104	-3
CC(C)N1CCN(Cc2ccc(OCc3ccccc3)cc2)CC1CCO (stereo not given)	77*	-18	7	0	21	-2
COc1ccc2[nH]c3c(=O)n(/N=C/[C@H]4C(C)C=C(C)CC4C)c(=O)[nH]c3c2c1 (stereo not given in full)	88*	6	5	2	16	1
O=C(O)CN1C(=O)/C(=C\c2cc(Br)ccc2OCc2ccc(Cl)cc2Cl)SC1=S	108*	105*	-4	-1	2	-5
Nc1nc(CCl)nc(Nc2ccccc2)n1	-2	2	-14	7	36	4
COc1ccc(CN(C)S(=O)(=O)c2ccc3c(c2)OCCO3)cc1	-5	51*	.	0	5	-3
CCOC(=O)c1ccc(-c2csc(NC(=O)CN3CCC(C)CC3)n2)cc1	-1	19	2	2	21	5
CCCCNc1nc(Nc2ccc(C)c(Cl)c2)c2cnn(C)c2n1	82*	-1	41	-2	3	-1
CC(=O)NNC(=S)NC(=O)C(c1ccccc1)c1ccccc1	3	61*	16	0	26	0
C(C#CCCCCCCCCC[n+]1ccccc1)#CCCCCCCCCC[n+]1ccccc1	75*	62*	104*	.	.	.
SMILES	CSC inhib	SKKanGAS inh	Beta cell apopt	UPR CHOP act	Mdm2-MdmX inh	UPR XBP1 act
Cc1nnc(SC(C)C(=O)Nc2ccc(Cl)cc2Cl)[nH]c1=O (stereo not given)	-5	.	4	1	8	-1
CC(OC(=O)[C@@H]1CCCN1C(=O)c1cccs1)C(=O)Nc1cccc([N+](=O)[O-])c1 (stereo not given in full)	-2	.	-2	1	32	1
Cc1c(C(=O)NNC(=O)c2ccccc2O)oc2ccc(Br)cc12	27	108*	1	.	.	.
CCOC(=O)CSc1ncnc2c1c(-c1ccccc1)cn2-c1ccc(OC)cc1	-6	12	6	-2	8	0
COc1ccc(C2CC(c3ccccc3OC(C)=O)=NN2C(=O)/C=C/c2ccccc2)cc1 (stereo not given)	-4	24	23	3	-2	5
O=c1c(Cl)c(NCc2ccccc2Cl)cnn1C12CC3CC(CC(C3)C1)C2	95*	5	13	3	24	0
CCOc1ccc(-c2c(C)sc3nc[nH]c(=O)c23)cc1	3	-8	-6	0	-11	-3
CCCN1CCN(C(=O)c2cc(COc3ccc(F)cc3F)on2)CC1	-2	6	-9	0	20	-4
Cc1cc(C(=O)NCc2cc(F)cc3c2OCOC3)nn1C	-10	1	.	0	-9	-4
O=C(CCC(=O)N1CCN(c2ccc(O)cc2)CC1)c1ccc(Br)cc1	101*	0	5	-1	-13	1
COc1ccc(NC(=O)COC(=O)c2c3c(nc4ccccc24)CCCC3)cc1	-2	9	7	2	37	2
Cc1ccc(SCC(=O)OC(C)C(=O)NCc2ccccc2)cc1C (stereo not given)	-6	5	-11	1	10	-4
COc1ccc(-n2c(=S)[nH]c3cc(C(=O)NCc4ccco4)ccc3c2=O)cc1OC	.	1	-10	0	-17	-2
N=C(N)c1ccc(OCCCCCOc2ccc(C(=N)N)cc2)cc1	-13	108*	22	1	28	-5
COc1cc(NC(=O)Nc2cccc(Cl)c2)c(OC)cc1NC(=O)CN1CCCCC1	115*	41	8	1	39	-1
Cc1c2ccccc2cc(Cc2ccccc2)[n+]1C	-6	-3	2	-1	13	0
Cc1nnc2c3ccccc3c(Cl)nn12	2	11	-4	0	7	9
COc1ccc(-c2cc(C(F)(F)F)c3c(N)c(C(=O)NCCSC)sc3n2)cc1	5	17	.	1	0	55*
Nc1nc(SCC(=O)NC2CCCCC2)n[nH]1	2	1	-5	0	-4	-2
CC(C)N1CCN(Cc2ccc(-c3ccccc3)cc2)CC1CCO (stereo not given)	54	7	.	-2	16	-4
Cc1onc(C(=O)N2CCN(c3ccccc3)CC2)c1[N+](=O)[O-]	.	9	.	-3	4	-4
Cc1cc(C)c(OCCCCN2CCC(C)CC2)c(Br)c1	82*	1	10	-1	-15	1
